Measurements published in ChEMBL document CHEMBL1143670, “An adamantyl-substituted retinoid-derived molecule that inhibits cancer cell growth and angiogenesis by inducing apoptosis and binds to small heterodimer partner nuclear receptor: effects of modifying its carboxylate group on apoptosis, proliferation, and protein-tyrosine phosphatase activity” (J Med Chem, 2007).
pEC50, pIC50: −log10 of the molar value. Calls of active or inactive are those of the source. The calls are words filed in the database; no cut-off is given here.

Experiments:
[1] = Growth inhibition of retinoid-resistant H292 cells at 1 uM relative to control; format: functional; details: Homo sapiens, NCI-H292
Summary of the method: (§1)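 Cells seeded at 2 × 10^3 per well for H292 and DU-145 (RPMI-1640, 10% FBS) or 4 × 10^3 for MDA-MB-231 (DMEM, 10% FBS), 37 °C, 6% CO2. After 24 h attachment, treated 72 h with compound in Me2SO (0.1% final); media and compound renewed at 48 h. Viable cells by MTS reduction; triplicates per concentration.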

[2] = system: KG-1; assay: Inhibition of cell proliferation in retinoid-resistant KG1 cells after 48 hrs; format: functional, cell-based; details: Homo sapiens, KG-1, 48 h
Summary of the method: (§2)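 KG-1 cells grown in RPMI-1640 with 5% heat-inactivated FBS and gentamycin, seeded in 3 mL medium plus 5% FBS, incubated overnight. Compound then added in Me2SO (0.1% final), cells incubated for the stated time, harvested and counted by hemocytometer.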

[3] = system: DU-145; assay: Growth inhibition of retinoid-resistant DU145 cells at 1 uM relative to control; format: functional; details: Homo sapiens; summary of the method: as §1
[4] = system: KG-1; assay: Induction of apoptosis in retinoid-resistant KG1 cells at 5 uM after 48 hrs; format: functional, Homo sapiens
Summary of the method: (§3)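 Apoptotic cells scored by acridine orange staining. KG-1, HL-60R or MDA-MB-231 cells seeded in medium with 5% FBS, incubated overnight, then exposed to compound in Me2SO (0.1% final) for the stated time.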

[5] = Growth inhibition of retinoid-resistant H292 cells after 72 hrs; format: functional, cell-based; details: Homo sapiens, NCI-H292, 72 h; summary of the method: as §1
[6] = system: MDA-MB-231; assay: Growth inhibition of retinoid-resistant MDA-MB-231 cells after 72 hrs; format: functional, cell-based; details: Homo sapiens, MDA-MB-231, 72 h; summary of the method: as §1
[7] = system: MDA-MB-231; assay: Growth inhibition of retinoid-resistant MDA-MB-231 cells at 1 uM relative to control; format: functional; details: Homo sapiens; summary of the method: as §1
[8] = system: KG-1; assay: Inhibition of cell proliferation in retinoid-resistant KG1 cells at 1 uM after 48 hrs relative to control; format: functional; details: Homo sapiens, KG-1, 48 h; summary of the method: as §2
[9] = system: KG-1; assay: Growth inhibition of retinoid-resistant KG1 cells at 5 uM after 48 hrs; format: functional; details: Homo sapiens, KG-1, 48 h; summary of the method: as §2
[10] = system: KG-1; assay: Induction of apoptosis in retinoid-resistant KG1 cells at 1 uM after 48 hrs; format: functional, Homo sapiens; summary of the method: as §3
[11] = system: DU-145; assay: Growth inhibition of retinoid-resistant DU145 cells after 72 hrs; format: functional, cell-based; details: Homo sapiens, DU-145, 72 h; summary of the method: as §1
[12] = Antiproliferative activity against HMVE cells; format: functional, cell-based; details: Homo sapiens
[13] = Inhibition of HMVE cell proliferation at 0.5 uM relative to control; format: functional; details: Homo sapiens
[14] = biological target: T1, Tyrosine-protein phosphatase non-receptor type 11 (Homo sapiens, UniProt Q06124); assay: Inhibition of SHP2 PTP by fluorescence spectroscopy
T1 sequence (Q06124 whole entry): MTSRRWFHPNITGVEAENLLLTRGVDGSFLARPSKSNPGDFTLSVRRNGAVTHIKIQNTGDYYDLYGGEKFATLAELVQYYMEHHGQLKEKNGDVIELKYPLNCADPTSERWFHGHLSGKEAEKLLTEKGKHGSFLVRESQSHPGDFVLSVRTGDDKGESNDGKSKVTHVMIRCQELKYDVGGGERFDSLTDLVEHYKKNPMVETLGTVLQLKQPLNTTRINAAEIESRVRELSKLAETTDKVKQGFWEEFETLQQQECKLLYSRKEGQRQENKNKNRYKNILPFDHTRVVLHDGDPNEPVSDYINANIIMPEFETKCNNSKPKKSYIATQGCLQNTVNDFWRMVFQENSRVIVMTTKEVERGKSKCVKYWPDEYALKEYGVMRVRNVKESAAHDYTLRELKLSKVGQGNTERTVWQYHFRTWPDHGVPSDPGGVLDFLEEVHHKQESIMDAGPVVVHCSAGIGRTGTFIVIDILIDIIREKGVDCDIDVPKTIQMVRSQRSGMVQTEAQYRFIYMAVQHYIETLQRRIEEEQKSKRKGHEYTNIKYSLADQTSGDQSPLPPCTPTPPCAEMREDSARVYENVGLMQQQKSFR

[15] = biological target: Receptor-type tyrosine-protein phosphatase C, CD45 (Homo sapiens) (UniProt P08575); assay: Inhibition of CD45 PTP at 10 uM relative to control by fluorescence spectrometry
[16] = biological target: T2, Nuclear receptor subfamily 0 group B member 2 (Homo sapiens) (UniProt Q15466); assay: Displacement of [5,5'-3H2]AHPN from recombinant human GST-SHP partner nuclear orphan receptor at 50 uM
T2 sequence (whole entry): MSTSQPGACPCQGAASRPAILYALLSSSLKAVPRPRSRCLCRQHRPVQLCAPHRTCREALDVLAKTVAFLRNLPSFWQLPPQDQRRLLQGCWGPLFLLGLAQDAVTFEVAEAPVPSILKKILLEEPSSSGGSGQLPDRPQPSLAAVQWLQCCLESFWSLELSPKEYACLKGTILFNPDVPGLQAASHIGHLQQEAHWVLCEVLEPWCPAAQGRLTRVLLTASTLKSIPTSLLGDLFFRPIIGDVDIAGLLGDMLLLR
Summary of the method: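 GST–human SHP fusion (150–500 ng) on glutathione-Sepharose beads preincubated on ice 45 min with unlabeled compound (50 µM final) in 0.4 mL binding buffer. [5,5′-3H2]AHPN (5 nM final) then added for 2 h at 4 °C. Beads washed, counted by scintillation directly or after elution with 50 mM NaHCO3/1% SDS.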

[17] = system: Trachea; assay: Reversal of keratinization in vitamin A-deficient hamster trachea after 10 days by TOC assay; format: functional, tissue-based; details: Cricetinae, 240 h
[18] = system: F9; assay: Induction of terminal differentiation in mouse F9 cells assessed by measuring secreted plasminogen activator activity after 3 days; format: functional, cell-based; details: F9, 72 h, read-out: IC50 (the source's name)
[19] = system: Mus musculus; assay: Inhibition of TPA-induced ornithine decarboxylase in mouse dorsal epidermis applied topically after 1 hr; format: functional
[20] = system: KG-1; assay: Inhibition of cell proliferation of KG1 cells; format: functional, cell-based; details: Homo sapiens; summary of the method: as §2
[21] = system: HL60R; assay: Induction of apoptosis in tran-RA-resistant HL60R cells at 1 uM after 24 hrs; format: functional; details: Homo sapiens

Chain of Receptor-type tyrosine-protein phosphatase C, CD45 (Homo sapiens) (P08575 whole entry, looked up): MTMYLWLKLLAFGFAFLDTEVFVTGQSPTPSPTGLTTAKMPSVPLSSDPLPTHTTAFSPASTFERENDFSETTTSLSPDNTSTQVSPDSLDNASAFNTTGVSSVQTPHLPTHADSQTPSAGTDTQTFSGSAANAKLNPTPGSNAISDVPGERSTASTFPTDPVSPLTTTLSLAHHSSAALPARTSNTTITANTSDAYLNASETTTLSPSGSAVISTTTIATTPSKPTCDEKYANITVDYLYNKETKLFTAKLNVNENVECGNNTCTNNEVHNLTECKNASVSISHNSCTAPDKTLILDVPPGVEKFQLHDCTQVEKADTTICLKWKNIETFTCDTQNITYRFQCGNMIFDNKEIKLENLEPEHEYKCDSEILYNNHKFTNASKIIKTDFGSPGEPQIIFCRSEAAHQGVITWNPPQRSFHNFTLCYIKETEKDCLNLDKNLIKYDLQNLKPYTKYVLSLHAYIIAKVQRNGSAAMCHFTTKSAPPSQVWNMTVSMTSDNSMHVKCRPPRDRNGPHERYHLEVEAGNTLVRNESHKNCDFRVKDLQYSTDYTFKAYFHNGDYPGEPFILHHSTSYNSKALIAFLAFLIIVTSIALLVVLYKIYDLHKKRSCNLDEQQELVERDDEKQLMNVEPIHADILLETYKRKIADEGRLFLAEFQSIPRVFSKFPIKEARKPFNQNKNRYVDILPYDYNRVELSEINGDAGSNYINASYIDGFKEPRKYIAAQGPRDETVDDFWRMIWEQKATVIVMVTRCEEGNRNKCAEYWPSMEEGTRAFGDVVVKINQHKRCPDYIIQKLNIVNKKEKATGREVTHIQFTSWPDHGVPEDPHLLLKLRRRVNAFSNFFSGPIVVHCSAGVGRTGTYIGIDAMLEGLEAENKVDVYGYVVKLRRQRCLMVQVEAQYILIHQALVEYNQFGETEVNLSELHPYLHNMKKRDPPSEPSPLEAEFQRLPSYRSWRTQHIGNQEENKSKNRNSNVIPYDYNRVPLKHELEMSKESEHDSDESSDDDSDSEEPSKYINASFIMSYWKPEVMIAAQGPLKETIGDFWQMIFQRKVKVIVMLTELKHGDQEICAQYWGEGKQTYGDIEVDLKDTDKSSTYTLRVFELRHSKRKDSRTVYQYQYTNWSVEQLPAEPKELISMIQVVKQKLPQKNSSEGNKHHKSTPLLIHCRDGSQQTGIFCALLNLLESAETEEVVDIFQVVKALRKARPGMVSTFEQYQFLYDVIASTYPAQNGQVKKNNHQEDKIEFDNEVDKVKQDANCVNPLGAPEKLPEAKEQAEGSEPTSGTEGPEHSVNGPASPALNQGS

| SMILES | inhibition at 1 µM [1] [%] | pIC50 [2] | inhibition at 1 µM [3] [%] | Activity [4] [%] | pIC50 [5] | pIC50 [6] | inhibition at 1 µM [7] [%] | inhibition at 1 µM [8] [%] | inhibition at 5 µM [9] [%] | Activity [10] [%] | pIC50 [11] | inhibition at 0.5 µM [13] [%] | other results |
| --- | --- | --- | --- | --- | --- | --- | --- | --- | --- | --- | --- | --- | --- |
| CCOP(=O)(O)/C=C/c1ccc(-c2ccc(O)c(C34CC5CC(CC(C5)C3)C4)c2)c(Cl)c1 | 2 | < 5.30 | 3 | 0 | < 5.30 | < 5.30 | 3 | 0 | 0 | 0 | < 5.30 | – | – |
| Oc1ccc2cc(-c3ccc(O)c(C45CC6CC(CC(C6)C4)C5)c3)ccc2c1 | – | – | – | – | – | – | – | – | – | – | – | 15 | pIC50 [12]: < 6.30 |
| Oc1ccc(-c2ccc(-c3nnn[nH]3)cc2Cl)cc1C12CC3CC(CC(C3)C1)C2 | 3 | < 5.30 | 0 | 2 | 4.85 | 4.15 | 0 | 13 | 21 | 2 | 4.28 | – | pIC50 [14]: 5.89; inhibition [15]: 46% |
| O=C1NC(=O)/C(=C/C=C/c2ccc(-c3ccc(O)c(C45CC6CC(CC(C6)C4)C5)c3)c(Cl)c2)S1 | 2 | – | 0 | 2 | 4.64 | 4.62 | 0 | 0 | 2 | 2 | 4.82 | – | Activity [16]: 69% |
| CC1(C)CCC(C)(C)c2cc(-c3ccc4cc(C(=O)O)ccc4c3)ccc21 | – | – | – | – | – | – | – | – | – | – | – | – | pIC50 [17]: 11.15; pEC50 [18]: 9.00; ID50 [19]: 2 nmol |
| CC1(C)CCC(C)(C)c2cc(/C(=N\O)c3ccc4cc(C(=O)O)ccc4c3)ccc21 | – | – | – | – | – | – | – | – | – | – | – | 30 | – |
| O=C(O)c1ccc2c(Cl)c(-c3ccc(O)c(C45CC6CC(CC(C6)C4)C5)c3)ccc2c1 | – | – | – | – | – | – | – | – | – | – | – | 45 | pIC50 [12]: 6.30 |
| CC(=O)NCCCOc1cc(/C=C/C(=O)O)ccc1-c1ccc(O)c(C23CC4CC(CC(C4)C2)C3)c1 | – | – | – | – | – | – | – | – | – | – | – | – | Activity [16]: 72% |
| OB(O)/C=C/c1ccc(-c2ccc(O)c(C34CC5CC(CC(C5)C3)C4)c2)c(Cl)c1 | 0 | < 5.30 | 2 | 4 | 5.14 | 4.72 | 3 | 0 | 0 | 4 | 5.15 | – | Activity [16]: 0%; pIC50 [20]: < 5.30 |
| O=C(O)c1ccc2ccc(-c3ccc(O)c(C45CC6CC(CC(C6)C4)C5)c3)cc2c1 | – | – | – | – | – | – | – | – | – | – | – | 15 | Activity [21]: inactive; pIC50 [12]: < 6.30 |
| CC1(C)CCC(C)(C)c2cc(-c3ccc(/C=C/C(=O)O)cc3)ccc21 | – | – | – | – | – | – | – | – | – | – | – | – | pIC50 [17]: 9.49; pEC50 [18]: 9.52; ID50 [19]: 7.5 nmol |
| O=CC(=O)/C=C/c1ccc(-c2ccc(O)c(C34CC5CC(CC(C5)C3)C4)c2)c(Cl)c1 | 7 | 5.00 | 0 | 6 | 5.15 | 4.85 | 0 | 11 | 38 | 5 | 5.11 | – | – |
| CC1=C(/C=C/C(C)=C/C=C/C(C)=C/C(=O)O)C(C)(C)CCC1 [TRETINOIN] | – | – | – | – | – | – | – | – | – | – | – | 10 | pIC50 [17]: 11.00; pIC50 [12]: < 6.30; ID50 [19]: 0.19 nmol |
| O=C(/C=C/c1ccc(-c2ccc(O)c(C34CC5CC(CC(C5)C3)C4)c2)c(Cl)c1)NO | 6 | < 5.30 | 7 | 4 | 5.05 | 5.20 | 4 | 0 | 0 | – | 5.46 | – | Activity [16]: 7%; pIC50 [20]: < 5.30 |
| N#CC(C#N)=Cc1ccc(-c2ccc(O)c(C34CC5CC(CC(C5)C3)C4)c2)c(Cl)c1 | 0 | < 5.30 | 4 | 3 | < 5.00 | < 5.00 | 0 | 0 | 0 | 0 | < 5.00 | – | pIC50 [20]: < 5.30 |
| Oc1ccc(-c2ccc(/C=C/c3nnn[nH]3)cc2Cl)cc1C12CC3CC(CC(C3)C1)C2 | 3 | 4.89 | 0 | 12 | 4.80 | 4.68 | 0 | 0 | 31 | 10 | 4.85 | – | – |
| O=C(O)/C=C/c1ccc(-c2ccc(O)c(C34CC5CC(CC(C5)C3)C4)c2)cc1 [ADAROTENE] | – | – | – | – | – | – | – | – | – | – | – | 90 | inhibition [15]: 84%; pIC50 [12]: 7.00 |
| Cc1c(-c2ccc(O)c(C34CC5CC(CC(C5)C3)C4)c2)ccc2cc(C(=O)O)ccc12 | – | – | – | 73 | – | – | – | – | – | – | – | – | Activity at 1 µM ([10]; Homo sapiens, KG-1, 48 h): 51% |
| Cc1c(-c2ccc3c(c2)C(C)(C)CCC3(C)C)ccc2cc(C(=O)O)ccc12 | – | – | – | – | – | – | – | – | – | – | – | – | pIC50 [17]: 10.10; pEC50 [18]: 8.52; ID50 [19]: 66 nmol |
